Published values collected from several papers.
Lines come from different studies, so protocols differ.
Target: Serine/threonine-protein kinase pim-1 (PIM1, Homo sapiens, UniProt P11309)

SMILES | read-out | action | method | concentration | endpoint | result
CN([C@@H]1CCc2c(CC(=O)O)c3cc(S(C)(=O)=O)ccc3n2C1)S(=O)(=O)c1ccc(F)cc1 | cell-free assay |  | competition with immobilised ligand | 1 µM | remaining binding | 100%
Cc1cc(NC(=O)c2cccc3cc(-c4cccc5[nH]nc(N)c45)ccc23)ccc1F | enzyme activity | inhibitor |  | 0.1 µM | activity vs control | 108%
Cn1c2c(c3ccc(Cl)c(Cl)c31)C(C#N)C1(CCNCC1)NC2=O (racemic) | thermal stability |  | DSF | 10 µM | ΔTm | > 8 °C
Cc1sc(C(=O)NC2COC2)cc1-n1cc(NC(=O)Nc2c(F)cccc2Cl)cn1 | enzyme activity | inhibitor |  | 10 µM | remaining activity | 95.1%
Cc1nc(N2CC[C@@H](O)C2)ncc1-c1cc(C(F)(F)F)cc2[nH]ncc12 | binding |  | competition with immobilised ligand | 1 µM | remaining binding | 100%
Nc1ncnc2occ(-c3ccc(NC(=O)Nc4cc(C(F)(F)F)ccc4F)cc3)c12 | cell-free assay | inhibitor |  | 20 µM | remaining signal | 55%
O=C(NCCCC1CCCCC1)c1ccc(CNC(=O)c2cnn(-c3ccccc3)c2C(F)(F)F)cc1 | cell-free assay |  | competition with immobilised ligand | 0.1 µM | remaining binding | 100%
FC(F)c1nc2ccccc2n1-c1nc(N2CCOCC2)nc(N2CCOCC2)n1 | enzyme activity | inhibitor |  | 10 µM | remaining activity | 97%
Cc1ccc(Nc2nccc(N(C)c3ccc4c(C)n(C)nc4c3)n2)cc1S(N)(=O)=O | enzyme activity | inhibitor |  | 10 µM | inhibition | 7%
Cn1cc(Cl)c2c(Oc3c(F)cc(Nc4cc(Cl)nc(N)n4)cc3F)ccnc21 | cell-free assay |  | competition with immobilised ligand | 0.1 µM | remaining binding | 100%
O=S(=O)(Nc1cc(Sc2ncn[nH]2)c(O)c2ccccc12)c1ccc(-c2ccccc2)cc1 | enzyme activity | inhibitor |  | 1 µM | remaining activity | ≥ 75%
COc1cc2ncnc(Nc3ccc(F)c(Cl)c3)c2cc1OCCCN1CCOCC1 | cell-free assay |  |  | 0.5 µM | remaining signal | 86.4%
COc1cc(Nc2cnc(C#N)c(O[C@H](C)CN(C)C)n2)ncc1-c1cnn(C)c1 | enzyme activity | inhibitor | radiometric | 1 µM | remaining activity | 72%
CC(C)(C)C(=O)c1sc(NC2CCCCC2)nc1N | enzyme activity | inhibitor |  | 10 µM | remaining activity | 90%
O=C(Nc1cccnn1)N1CC(C/C=C/c2cncc(Oc3ccc(C(F)(F)F)cn3)n2)C1 | cell-free assay |  | competition with immobilised ligand | 1 µM | remaining binding | 91%
O=C1Nc2ccc(Cl)cc2C1=Cc1cc(Cl)c(O)c(Cl)c1 | cell-free assay |  |  | 0.5 µM | remaining signal | 19.4%
CN(C)C1CCN(CC#Cc2nn(C3CCCC3)c3nc(NCc4ccccc4)ncc23)C1 (stereo not shown) | enzyme activity | inhibitor | FRET | 1 µM | inhibition | 2%
COc1cc(Cl)c(C(=O)N[C@@H](CN[C@H]2CC[C@@H](N)CC2)Cc2ccc(C#N)cc2)cc1-c1ccc(CN[C@H](C)c2ccc(C)cc2)o1 | enzyme activity | inhibitor |  | 1 µM | remaining activity | 110%
COc1cc2ncnc(Nc3ccc(Oc4ccccc4)c(C)c3C)c2cc1OC | enzyme activity | inhibitor |  | 1 µM | inhibition | 5%
